Source: PubChem BioAssay (several laboratories)
RanGTP-Imp inh: inhibitors of RanGTP-importin-beta interaction, primary screen, biochemical, FRET, CFP-Ran, YFP-importin-beta, homogeneous | 1.1% of 300,000 active | cell-free CFP-Ran/YFP-importin-beta FRET ratio | inhibition, % (concentration not given with the values) | AID 2216, 2009;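 active = more than half of the replicate wells show a fall in the fluorescence ratio signal beyond about 16%, limit read from the data, passing the limit was not always enough; inconclusive = exactly half of the replicate wells pass the set limit; inactive = fewer than half of replicates pass the limit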;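 also: 0% = DMSO wells and 100% = Ran loaded with GDP instead of GTP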
Runt-SMMHC FRET: inhibitors of RUNX1 Runt–CBFb-SMMHC binding, primary screen, biochemical, FRET, Cerulean-Runt, Venus-CBFb-SMMHC, uHTS | Runt-related transcription factor 1 (Homo sapiens) + Core-binding factor subunit beta … | Cerulean-Runt/Venus-CBFb-SMMHC FRET ratio 530/480, 1 h | inhibition, % at 20 µM | 0.74% of 220,000 active | AID 1434, 2008;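 active = mean inhibition across duplicate retests at 20 µM reaching about 50%, limit read from the data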;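 also: 0% = DMSO wells and 100% = wells with excess untagged CBFb-SMMHC; inhibitors lower the FRET ratio by blocking Runt binding to CBFb-SMMHC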
Runt-CBFb FRET: inhibitors of RUNX1 Runt–CBFb binding, primary screen, biochemical, FRET, Cerulean-Runt, Venus-CBFb, uHTS; 0.46% of 220,000 active; AID 1496, 2009; inhibition, % at 20 µM; Runt-related transcription factor 1 (Homo sapiens) + Core-binding factor subunit beta …; Cerulean-Runt/Venus-CBFb FRET ratio 530/480, 1 h;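 active = inhibition over about 50% at 20 µM in the single-dose screen, limit read from the data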;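 also: 0% = DMSO wells and 100% = excess unlabeled CBFb competitor control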
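Schedule: protein complex preformed 1 h, compound exposure 1 h, room temperature, dark; test system: Cerulean-labeled Runt domain protein; amount: 100 nM per protein; buffer or medium: Tris 50 mM pH 7.5, KCl, K2SO4, 0.01% BSA; read-out: loss of energy transfer signal; detection: FRET fluorescence; controls: 5 µM unlabeled CBFb as full-inhibition high control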
Hck-Nef inh: inhibitors of Nef-activated human Hck kinase, primary screen, biochemical, Z-Lyte FRET, 384-well, Hck-YEEI; Tyrosine-protein kinase HCK (Homo sapiens), P08631; Recombinant Hck-YEEI plus Nef, Z-Lyte FRET kinase assay; inhibition, % at 20 µM; 0.68% of 220,000 active; AID 463187, 2010;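 active = Hck-Nef kinase inhibition above about 50%, limit read from the data; inactive = inhibition below that limit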;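 also: 0% = DMSO with Hck plus Nef and 100% = Hck alone without Nef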
Target sequence (P08631 whole entry, looked up): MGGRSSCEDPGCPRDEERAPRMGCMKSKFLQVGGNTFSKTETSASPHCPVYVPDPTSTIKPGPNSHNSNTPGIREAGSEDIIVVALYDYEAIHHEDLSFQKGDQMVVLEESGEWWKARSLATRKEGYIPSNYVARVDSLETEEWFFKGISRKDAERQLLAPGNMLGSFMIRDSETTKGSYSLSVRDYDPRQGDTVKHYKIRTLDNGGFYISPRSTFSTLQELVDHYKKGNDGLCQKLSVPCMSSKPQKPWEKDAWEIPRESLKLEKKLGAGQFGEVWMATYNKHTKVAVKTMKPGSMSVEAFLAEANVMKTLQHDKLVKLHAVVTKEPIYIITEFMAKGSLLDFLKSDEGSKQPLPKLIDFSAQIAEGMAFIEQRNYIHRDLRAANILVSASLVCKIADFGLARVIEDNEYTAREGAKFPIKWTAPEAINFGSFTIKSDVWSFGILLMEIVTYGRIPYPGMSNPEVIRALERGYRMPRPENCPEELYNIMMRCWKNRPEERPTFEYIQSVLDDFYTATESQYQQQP
Hck-Nef confirm: retest of Hck:Nef kinase inhibitor hits, confirmation, biochemical, Z-Lyte FRET, 384-well, p-Tyr peptide counterscreen | shares compounds with Hck-Nef inh | Recombinant Hck-YEEI:Nef, Z-Lyte FRET kinase assay | calls only at 10 µM | 28% of 1,300 active | AID 463188, 2010;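 active = average inhibition of at least 50%, with Z-scores no higher than 3 in both the phospho-tyrosine peptide and fluorescence counterscreens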
Starred values were filed as active, the others as inactive; i = inactive; ? = inconclusive; / = no result shown; + = active, no number. An excerpt weighted towards active compounds, which were near 1.8% of everything screened.

SMILES | RanGTP-Imp inh | Runt-SMMHC FRET | Runt-CBFb FRET | Hck-Nef inh | Hck-Nef confirm
Cc1ccc(-n2c([S-])c(C(=O)Nc3ccc(OC(F)F)cc3)[n+]3ccc(C(=O)NCCO)cc23)cc1C | 7.5 | 14.8 | 13.3 | 3.4 | /
COc1ccc(-c2cc(C(=O)NC3CC3)c3ccccc3n2)cc1 | -2.6 | / | / | / | /
C=CCNCCOCCOc1ccccc1-c1ccccc1 | -0.8 | -5.8 | 0.9 | 14.7 | /
CC1=C[C@H]2OC(=O)[C@@H](C)[C@H]2C[C@@H]2[C@H]1C[C@@H](O)[C@@]2(C)O | 3.9 | 0.7 | 1.2 | 8.0 | /
CC1Cc2cccc3c(O)c(C(=O)c4nn[nH]n4)c(=O)n1c23 (stereo unspecified) | -4.0 | -0.6 | 3.6 | 3.8 | /
COC(=O)Cc1[nH]nc2c1C(c1ccc(O)c(OC)c1)C(C#N)=C(N)O2 (stereo unspecified) | 5.4 | 6.3 | 3.2 | 33.4 | /
NC(=O)c1c(NC(=O)c2c(F)cccc2F)sc2c1CCN(Cc1ccccc1)C2 | 163.4* | / | / | / | /
NCCCCCC(=O)N/N=C/c1coc2ccccc2c1=O | ? | -0.4 | 1.4 | 84.0* | +
COc1ccc(F)cc1S(=O)(=O)n1nc(C)cc1C | -0.2 | / | / | / | /
COCCCNC(=S)N1CCCN(c2nc3c(C)c(C)ccc3cc2C#N)CC1 | 42.9* | / | / | 23.5 | /
Cc1ccc2nc(-c3ccc(O)cc3)oc2c1 | 0.0 | / | / | / | /
Cc1ccc2nc3nc(NCC4CCCO4)c(C(=O)NC4CCCCC4)cc3c(=O)n2c1 (stereo unspecified) | 177.1* | / | / | 134.3* | /
COc1ccc(OC)c(-c2c3cc(O)c(=O)cc-3oc3cc(O)c(O)cc23)c1 | / | i | -282.9 | 54.4* | i
COC(=O)CCCCCCCC(=O)Nc1nnc(C(F)(F)F)s1 | 4.6 | -0.3 | 0.5 | -14.1 | /
COc1cc(/C=C2/NC(=O)N(Cc3ccccc3F)C2=O)ccc1O | ? | -6.6 | -4.7 | -21.2 | /
COc1cc2nc(Cl)nc(N3CCOCC3)c2cc1OC | ? | 1.6 | / | 68.7* | i
O=Cc1ccc(-c2ccc(F)cc2)o1 | ? | -4.2 | 0.4 | 3.5 | /
N#CCC(=O)N/N=C/c1coc2ccccc2c1=O | 1.5 | 5.6 | -3.1 | 81.0* | +
O=C(CCC(=O)N/N=C/c1ccc(Br)s1)NCc1ccccc1 | 0.2 | 2.6 | -1.2 | -2.5 | /
COc1ccc(C2C3=C(CC(C)(C)CC3=O)N(CC(=O)O)C3=C2C(=O)CC(C)(C)C3)cc1OC | 0.3 | / | / | / | /
O=C(c1cnn(C(=O)COc2ccccc2F)c1)c1cc(F)ccc1O | 4.4 | -0.6 | 3.5 | 75.3* | +
CCCCC1(C)OC(=O)C(=Cc2ccc(-c3ccc(Cl)c(C(=O)O)c3)o2)C(=O)O1 (stereo unspecified) | 2.8 | 6.5 | 13.6 | 19.3 | /
COc1ccc2cc(S(=O)(=O)c3ccccc3)c(=O)oc2c1 | 0.9 | 1.5 | 2.1 | 20.4 | /
Cc1ccccc1C(=O)Nc1nc(-c2cccnc2)cs1 | -1.4 | -3.0 | 8.7 | 51.2* | +
CCC(=O)Nc1nc2ccc3sc(C)nc3c2s1 | -0.9 | -5.3 | 1.9 | 19.4 | /
SMILES | RanGTP-Imp inh | Runt-SMMHC FRET | Runt-CBFb FRET | Hck-Nef inh | Hck-Nef confirm
N#C/C(=C(/O)CCCl)c1ccccn1 | 21.5* | 92.5* | 48.8 | 13.9 | /
COc1cccc(C(=O)C2CCCN(C(=O)c3cccc(C#CC(C)(C)O)c3)C2)c1 (stereo unspecified) | -1.0 | -0.3 | 0.3 | 16.9 | /
O=c1[nH]c2ccc(N=Cc3c(O)ccc4cc(Br)ccc34)cc2[nH]1 | ? | 26.1 | -9.2 | 62.7* | +
Cc1ccc(S(=O)(=O)Nc2ccc(N(C)C)cc2)cc1 | 2.0 | 3.4 | 11.3 | 84.7* | i
CCOC(=O)N1CCc2c(sc(NC(=O)CCS(=O)(=O)c3ccccc3)c2C(N)=O)C1 | -2.8 | / | / | / | /
Cc1cc(C)c2[nH]c(=O)c(CN(Cc3cccs3)C(=S)NCc3ccco3)cc2c1 | ? | 0.4 | 20.1 | 3.7 | /
Cc1ccc(-c2nc3ccccc3[nH]2)cc1NC(=O)c1sc2cc(Cl)ccc2c1Cl | 0.5 | 1.7 | -3.5 | 73.1* | i
Cc1nc2c(ccc3nc(NC(=O)C4CC4)sc32)s1 | 5.9 | 0.7 | -1.9 | 54.0* | i
Cc1cccn2c(=O)c3cc(C#N)c(=NC(=O)c4cccs4)n(CCCOC(C)C)c3nc12 | 81.0* | 88.1* | 78.8* | 105.9* | i
O=CNn1cnc2c(oc3nc(-c4ccccc4)cc(-c4ccco4)c32)c1=O | -12.5 | -28.4 | -20.8 | 54.7* | i
COC(=O)c1ccc(=O)n(CC(=O)c2ccc(Cl)cc2)c1 | -1.9 | -1.3 | 0.4 | 20.2 | /
Cn1c2ccccc2c(=O)c2c(=O)n(Cc3ccco3)c(-c3ccc(C(C)(C)C)cc3)nc21 | 2.4 | 3.5 | 2.4 | 55.1* | i
O=C(N/N=C\c1coc2ccccc2c1=O)c1ccco1 | -0.4 | 1.6 | -1.3 | 82.8* | +
O=c1cc(N2CCCCC2)nc2n1CCCS2 | 158.9* | 0.5 | -0.8 | 0.2 | /
CCC1(C)Cc2c(sc(NC(=S)NC(=O)c3ccccc3)c2C#N)CO1 (stereo unspecified) | 2.8 | 21.4 | 45.9 | 1.9 | /
O=C(Nc1nc2ccsc2c(=O)s1)c1ccco1 | 3.6 | 15.9 | 8.0 | 64.7* | i
COc1ccc(-c2cc(=O)c3c(O)c(OC)c(O)cc3o2)cc1 | 6.7 | -2.9 | 2.0 | 67.4* | i
Cc1cc(=O)oc2cc(OCC(=O)N3CC(C)OC(C)C3)ccc12 (stereo unspecified) | 4.8 | 1.4 | -0.2 | -5.3 | /
CCOc1ccc(N(CC(=O)Nc2c(C)n(C)n(-c3ccccc3)c2=O)S(=O)(=O)c2ccc(F)cc2)cc1 | -1.0 | / | / | / | /
CC1=N/C(=C/c2ccco2)C(=O)O1 | -4.5 | 4.4 | 12.5 | 58.5* | i
COC(=O)c1cc(S(=O)(=O)Nc2cc(OC)cc(OC)c2)c[nH]1 | 2.6 | / | / | / | /
CCCCn1c(CCNC(=O)c2cccs2)nc2ccccc21 | ? | -5.0 | 1.3 | 6.1 | /
O=C(COc1ccc(Cl)cc1)NC1=NN(c2ccccc2)C(=O)C1 | 3.6 | -1.6 | -5.0 | 5.3 | /
CCCCn1c(O)c(N=NC(=O)c2ccco2)c2ccccc21 | 2.2 | 0.4 | -6.8 | 4.2 | /
O=c1[nH]c(C(Cl)Cl)nc2sc3c(c12)CCN(Cc1ccccc1)C3 | 37.0* | / | 53.7* | -29.7 | /
Cc1cccc2c(SCC(=O)NCC3CCCO3)nc(-c3ccc(F)cc3)nc12 (stereo unspecified) | 0.5 | 0.1 | 0.7 | 87.9* | i
O=C(N=Nc1c(O)n(C2OC(=O)c3ccccc32)c2ccccc12)c1ccco1 (stereo unspecified) | 2.6 | -2.9 | -7.9 | 65.0* | i
COc1cc(/C=C(\C#N)c2nc3ccccc3[nH]2)cc(Br)c1OCc1ccccc1 | 11.1 | -65.7 | -8.5 | 6.8 | /
